The source made the active and inactive calls. No cut-off for these calls is given here.

Activity data for eight compounds are collected here from ChEMBL document CHEMBL1139347, “Total synthesis and cytoprotective properties of dykellic acid” (J Med Chem, 2009).

Experiment [1] relates to U-937. Kind of experiment: Cytoprotective activity against 1.5 uM etoposide-induced cell death in human U937 cells pretreated for 5 hrs measured after 24 hrs by cell flow cytometry using propidium iodide staining relative to control. Type of experiment: functional, cell-based. The method, boiled down:
(§1)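 U-937 suspension cells preincubated 5 h across a concentration range, then challenged with etoposide (final 1.5 µM) or rotenone (final 5 µM). Death scored 24 h later by propidium iodide staining and flow cytometry. Percent protection derived from live-cell fraction relative to vehicle-only and toxin-only controls. SDM from n = 3, each run in triplicate.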
For orientation: Flow cytometry measures light scatter and fluorescence of single cells or particles in a stream.

Experiment [2] concerns U-937. Description: Cytoprotective activity against 20 uM rotenone-induced intracellular ROS production in human U937 cells at 100 uM pretreated for 5 hrs by dihydroethidium dye reduction assay. The experiment is classed as functional, cell-based. The method, boiled down: (§2)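 U-937 cells exposed 5 h to a range of test concentrations or α-tocopherol (100 µM), then rotenone added (final 20 µM). After 40 min, dichlorodihydrofluorescein diacetate (peroxides) or dihydroethidium (superoxide, forming ethidium) added, and cellular fluorescence read by flow cytometry. Compared with vehicle+rotenone control. SDM from n = 3, each in triplicate.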

The test system of experiment [3] is U-937. Kind of experiment: Cytoprotective activity against 20 uM rotenone-induced intracellular ROS production in human U937 cells at 100 uM pretreated for 5 hrs by 2,7-dichlorodihydrofluorescein dye reduction assay. Type of experiment: functional, cell-based. The method, boiled down: as §2
For experiment [4], the target named is T1, Caspase-3 (Homo sapiens) (UniProt P42574).
T1 sequence (whole entry): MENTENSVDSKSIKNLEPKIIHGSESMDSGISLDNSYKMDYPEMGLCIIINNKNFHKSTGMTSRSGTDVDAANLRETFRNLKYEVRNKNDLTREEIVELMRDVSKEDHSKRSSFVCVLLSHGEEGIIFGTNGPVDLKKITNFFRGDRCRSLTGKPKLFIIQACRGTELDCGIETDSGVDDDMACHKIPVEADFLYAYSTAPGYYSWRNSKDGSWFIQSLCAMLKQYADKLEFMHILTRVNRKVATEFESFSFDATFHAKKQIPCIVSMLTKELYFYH
Kind of experiment: Inhibition of recombinant caspase 3 activity expressed in Escherichia coli BL21 (DE3) assessed as p-nitroaniline release using Ac-DEVD-pNA substrate up to 100 uM. The essentials: (§3)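 Recombinant purified caspase-3, -6, -7 and -8 were run as full Michaelis-Menten curves (velocity vs substrate concentration) at several test concentrations up to 100 µM. Hydrolytic pNA release was followed from enzyme-specific tetrapeptide substrates: Ac-DEVD-pNA for caspase-3 and -7, Ac-VEID-pNA for caspase-6, Ac-IETD-pNA for caspase-8. Kinetics given as kcat/KM.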

The subject of experiment [5] is U-937. Kind of experiment: Cytoprotective activity against 50 uM H2O2-induced cell death in human U937 cells pretreated for 5 hrs measured after 24 hrs by cell flow cytometry using propidium iodide staining relative to control. Type of experiment: functional, cell-based. The essentials:
(§4)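 Protection of U-937 cells against H2O2 or MNNG: 5 h preincubation with a range of concentrations before toxin addition, then viability measured after 24 h by propidium iodide staining and flow cytometry. Reported as percent protection versus vehicle-only and toxin-only control cells.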

For experiment [6], the system named is U-937. Kind of experiment: Cytoprotective activity against 5 uM rotenone-induced cell death in human U937 cells pretreated for 5 hrs measured after 24 hrs by cell flow cytometry using propidium iodide staining relative to control. Type of experiment: functional, cell-based. The method, boiled down: as §1
In experiment [7] the test system is U-937. Description: Cytoprotective activity against 50 uM N-methyl-N'-nitro-N-nitrosoguanidine-induced cell death in human U937 cells pretreated for 5 hrs measured after 24 hrs by cell flow cytometry using propidium iodide staining relative to control. Type of experiment: functional, cell-based. The essentials:
as §4

The subject of experiment [8] is U-937. Description: Antiapoptotic activity in human U937 cells assessed as reduction of 1.5 uM etoposide-induced caspase-3/7 like activity pretreated for 5 hrs measured after 24 hrs relative to control. Type of experiment: functional, cell-based. The essentials:
(§5)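 U-937 cells pretreated 5 h with Z-VAD-fmk (100 nM) or a range of test concentrations, then etoposide added (final 1.5 µM) for 24 h. Cells moved to caspase assay buffer, lysed, and given Ac-DEVD-pNA (final 200 µM). pNA release per minute read at 405 nm. DMSO 1% in all wells. Vehicle+etoposide set to 1.0, vehicle alone set to 0. Triplicate, representative of three experiments.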

Experiment [9] deals with T2, Caspase-7 (Homo sapiens) (UniProt P55210).
T2 sequence (whole entry): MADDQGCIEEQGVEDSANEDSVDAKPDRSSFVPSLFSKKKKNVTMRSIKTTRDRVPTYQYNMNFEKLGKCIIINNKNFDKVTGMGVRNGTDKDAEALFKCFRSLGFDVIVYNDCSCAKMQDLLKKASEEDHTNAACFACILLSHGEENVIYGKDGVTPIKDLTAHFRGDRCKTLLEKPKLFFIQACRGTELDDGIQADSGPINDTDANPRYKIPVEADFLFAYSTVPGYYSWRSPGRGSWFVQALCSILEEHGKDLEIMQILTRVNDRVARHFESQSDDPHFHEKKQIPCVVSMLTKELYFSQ
Kind of experiment: Inhibition of recombinant caspase 7 activity expressed in Escherichia coli BL21 (DE3) assessed as p-nitroaniline release using Ac-DEVD-pNA substrate up to 100 uM. The essentials:
as §3

Experiment [10] has as its target Caspase-8 (Homo sapiens) (UniProt Q14790). Description: Inhibition of recombinant caspase 8 activity expressed in Escherichia coli BL21 (DE3) assessed as p-nitroaniline release using Ac-IETD-pNA substrate up to 100 uM. The essentials: as §3
Experiment [11] deals with T3, Caspase-6 (Homo sapiens) (UniProt P55212).
T3 sequence (whole entry): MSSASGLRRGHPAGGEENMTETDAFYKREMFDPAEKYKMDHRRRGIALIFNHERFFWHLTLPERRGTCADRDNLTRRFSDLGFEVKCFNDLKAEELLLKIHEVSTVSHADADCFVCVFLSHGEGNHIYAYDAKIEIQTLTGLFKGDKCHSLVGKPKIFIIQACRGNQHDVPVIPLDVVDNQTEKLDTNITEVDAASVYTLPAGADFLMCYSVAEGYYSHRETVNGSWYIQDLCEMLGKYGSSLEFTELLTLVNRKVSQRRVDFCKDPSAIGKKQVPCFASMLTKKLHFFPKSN
Kind of experiment: Inhibition of recombinant caspase 6 activity expressed in Escherichia coli BL21 (DE3) assessed as p-nitroaniline release using Ac-VEID-pNA substrate up to 100 uM. The essentials:
as §3

For experiment [12], the system named is U-937. Kind of experiment: Antiapoptotic activity in human U937 cells assessed as reduction of 1.5 uM etoposide-induced caspase-3/7 like activity at 100 nM pretreated for 5 hrs measured after 24 hrs relative to control. Type of experiment: functional, cell-based. The essentials:
as §5

Chain of Caspase-8 (Homo sapiens) (Q14790 217-374 limits assumed): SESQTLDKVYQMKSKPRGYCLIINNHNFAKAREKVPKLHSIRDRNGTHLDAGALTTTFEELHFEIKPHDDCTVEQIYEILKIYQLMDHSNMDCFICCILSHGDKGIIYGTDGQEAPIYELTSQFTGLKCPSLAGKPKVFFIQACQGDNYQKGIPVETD
Chain of Caspase-8 (Homo sapiens) (Q14790 385-479 limits assumed): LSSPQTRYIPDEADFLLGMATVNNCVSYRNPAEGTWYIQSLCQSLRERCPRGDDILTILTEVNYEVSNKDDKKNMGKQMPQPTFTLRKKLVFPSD

In the case of `C=C1C=CC(=O)OC1CCCCC` (centres undefined), the outcome in [1] was inactive.
On to `C=C1C=C(CCC(=O)OC)C(=O)OC1/C=C/C=C/C` (centres undefined), for which, in [1], the result was inactive.
The same measure, in the same setting: to `C=C1C=C(CCC(=O)O)C(=O)OC1/C=C/C=CC` (centres undefined) belongs “Active”.
On to `C=C1C=C(CCC(=O)OC)C(=O)OC1CCCCC` (centres undefined), for which the result in experiment [1] was inactive.
For `Cc1c(C)c2c(c(C)c1O)CC[C@@](C)(CCC[C@H](C)CCC[C@H](C)CCCC(C)C)O2`, the outcome in experiment [2] and in experiment [3] was Active.
Turning to `C=C1C=C(CCC(=O)O)C(=O)OC1/C=C/C=C/C` (centres undefined), the result in [2], in experiment [4], in experiment [5], in experiment [9], in experiment [10] and in experiment [11] was inactive. Moreover, the outcome in experiment [12] and in [3] was inactive. Further, the Activity result in [6] and in experiment [7] was “Dose-dependent effect” throughout. Besides, the result in experiment [8] was Active.
As to `C=C1C=CC(=O)OC1/C=C/CCC` (centres undefined), in [1], the result was inactive.
The same measure, in the same setting: to `C=C1C=CC(=O)OC1/C=C/C=C/C` (centres undefined) belongs “inactive”.
